# Source: PubChem BioAssay (Johns Hopkins Ion Channel Center)
# hERG rescue: hERG (human) protection from proarrhythmic block | Q12809 | CHO-hERG, FluxOR thallium flux, dofetilide IC70 present | activation (rescue from dofetilide block), less the hit threshold, % at 10 µM | 0.51% of 310,000 active;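 active means activation above the mean of controls blocked by dofetilide plus 5 SD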;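 further: thallium influx through hERG after potassium depolarization seen as dye fluorescence rise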
# Target sequence (Q12809 whole entry, looked up): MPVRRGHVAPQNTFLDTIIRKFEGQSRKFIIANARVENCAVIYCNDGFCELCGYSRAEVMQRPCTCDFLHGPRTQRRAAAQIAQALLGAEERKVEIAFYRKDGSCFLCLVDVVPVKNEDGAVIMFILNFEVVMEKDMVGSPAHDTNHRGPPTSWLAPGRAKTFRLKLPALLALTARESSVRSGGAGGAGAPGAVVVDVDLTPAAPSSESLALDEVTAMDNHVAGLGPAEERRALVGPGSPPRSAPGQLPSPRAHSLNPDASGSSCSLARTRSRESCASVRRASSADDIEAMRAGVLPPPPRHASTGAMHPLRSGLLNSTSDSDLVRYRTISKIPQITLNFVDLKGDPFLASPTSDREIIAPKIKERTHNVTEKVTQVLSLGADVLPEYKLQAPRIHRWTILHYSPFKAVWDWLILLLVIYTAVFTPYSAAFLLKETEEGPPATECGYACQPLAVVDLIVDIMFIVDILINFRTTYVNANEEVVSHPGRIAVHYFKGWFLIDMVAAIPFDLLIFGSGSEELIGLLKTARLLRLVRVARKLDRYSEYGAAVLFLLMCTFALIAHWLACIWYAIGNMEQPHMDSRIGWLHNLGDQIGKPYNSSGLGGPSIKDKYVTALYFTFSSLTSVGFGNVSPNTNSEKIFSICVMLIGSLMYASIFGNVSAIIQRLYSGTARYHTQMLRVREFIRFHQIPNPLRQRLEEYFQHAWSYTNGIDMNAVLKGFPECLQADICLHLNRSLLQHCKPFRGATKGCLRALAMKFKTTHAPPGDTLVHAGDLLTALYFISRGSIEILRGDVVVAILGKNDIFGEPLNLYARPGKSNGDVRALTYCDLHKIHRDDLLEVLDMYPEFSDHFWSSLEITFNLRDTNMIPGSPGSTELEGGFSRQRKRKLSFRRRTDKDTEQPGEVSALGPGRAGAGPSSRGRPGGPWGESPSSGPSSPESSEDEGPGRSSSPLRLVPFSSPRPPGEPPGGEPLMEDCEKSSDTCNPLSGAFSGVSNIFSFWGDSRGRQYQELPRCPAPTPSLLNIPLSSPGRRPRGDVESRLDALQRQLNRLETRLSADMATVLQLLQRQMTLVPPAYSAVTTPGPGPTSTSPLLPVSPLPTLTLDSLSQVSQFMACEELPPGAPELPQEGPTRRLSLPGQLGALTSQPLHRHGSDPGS
# KCNK3 inh: human KCNK3 channel inhibition, primary screen. CHO-KCNK3 thallium flux, FluxOR fluorescence; stronger effect = lower value. 0.84% of 340,000 active. B-score at 10 µM. O14649;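 active means B-score under library mean minus 4 SD, starting fluorescence ratio at most library mean plus 5 SD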;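 further: more negative B-score means stronger inhibition of thallium flux through KCNK3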
# KCNQ1 inh: blocks the human KCNQ1 potassium channel; P51787; CHO-K1 KCNQ1, FluxOR thallium flux fluorescence; stronger effect = higher value; B-score at 10 µM; 1.3% of 310,000 active; AID 2642;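 active means compounds whose thallium flux B-score, printed positive for inhibition, exceeds three library SD while starting fluorescence stays within three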;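 further: channel opened by potassium depolarization with thallium stimulus after 20 min compound exposure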
# KCNQ1 act: potentiators or activators of human KCNQ1 potassium channel; B-score at 10 µM; 0.35% of 310,000 active; CHO-K1 KCNQ1, thallium flux FluxOR fluorescence; stronger effect = higher value;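 active means fluorescence ratio B-score, a plate-corrected score, at least three library SD, with initial intensity B-score within 5 SD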
#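 System: Stable KCNQ1 CHO-K1 line | Incubation: 90 min dye loading and 20 min compound exposure, both at room temperature | Measure: Ratio B score | Medium: Assay buffer for compound exposure, DMSO matched across wells | Compound dosing: Single-concentration screen | Probe or stimulus: K+/Tl+ depolarizing stimulus | Measured by: Kinetic FluxOR fluorescence, 10 s baseline plus 110 s post-stimulus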
# KCNK9 inh: human KCNK9 channel inhibition; Q9NPC2; B-score at 10 µM; AID 488922; 1.2% of 310,000 active; HEK293 KCNK9, FluxOR thallium flux fluorescence; stronger effect = lower value;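 active means ratio B-score over 3 SD below the library mean, with starting fluorescence within 5 SD of its mean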;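 further: negative B-score means less thallium flux so channel inhibition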
# Kir21 block: inhibitors of mouse Kir2.1 inward-rectifier potassium channel | P35561 | HEK293-Kir2.1, FluxOR thallium flux fluorescence; stronger effect = lower value | B-score at 10 µM | 0.85% of 310,000 active | AID 1672;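 active means fluorescence ratio B-score at or below minus 3 SD of library scores, with starting-brightness B-score within 2 SD, cut at about -4.2 in these data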;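 further: channel flux triggered by added potassium and thallium sulfate stimulus; B-score of peak minus minimum fluorescence over baseline after thallium stimulus; more negative B-score means stronger Kir2.1 block with less thallium influx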
# The depositor's hits bear a star; i = inactive; . = no result shown. Shown are actives, neighbours in structure and some others; about 3.7% of the full set was active somewhere.
SMILES,hERG rescue,KCNK3 inh,KCNQ1 inh,KCNQ1 act,KCNK9 inh,Kir21 block
COc1cccc(NC(=S)N(CCc2c(C)[nH]c3ccccc23)Cc2cccs2)c1,.,-9.23*,.,.,.,.
Fc1ccc2nc(Nc3nc4c(F)cccc4s3)sc2c1,0.2,i,i,46*,i,1.43
C=CCN(CC=C)C(=S)NC(=O)c1ccc([N+](=O)[O-])cc1,41.8*,i,i,10*,i,-0.1
O=C(COC(=O)c1nc(Cl)ccc1Cl)NCc1ccc(Cl)cc1,.,i,.,.,.,.
CCC(CO)NC1=CC(=O)CCC1 (configuration not stated),-0.9,i,i,i,i,-0.24
CCC(=O)Nc1cc(-c2nn(C)c(=O)c3ccccc23)ccc1N1CCOCC1,-2.7,i,i,i,i,-7.57
N#Cc1ccc(OC(=O)Cc2ccsc2)cc1,-8.4,i,i,i,i,0.7
C[C@H](NS(=O)(=O)c1ccccc1F)C(=O)OCC(=O)Nc1ccc2c(c1)OCCO2,.,i,.,.,.,.
O=C(NNC(=S)Nc1ccc(Cl)cc1)c1ccccc1OC(F)F,-10.6,i,8*,i,i,0.03
Cc1ccc(-c2nn(-c3ccccc3)cc2CO)cc1,-14.7,i,i,i,i,-0.54
O=C1C2CCCN2C(=O)N1CCCCN1CCN(c2ccc(F)cc2)CC1 (configuration not stated),-10.2,i,i,i,i,1.03
Cc1ccc(C)c(Cn2c(O)c(N=NC(=S)Nc3ccccc3F)c3ccccc32)c1,4.7*,i,i,i,i,-0.06
Cc1ccc(-c2nc(=S)c3c(n2Cc2ccco2)CC(C)(C)OC3)cc1,-7.8,i,i,12*,i,-0.98
CCN(C(=O)CCN1C(=O)/C(=C/c2ccccc2)SC1=S)C1CCS(=O)(=O)C1 (configuration not stated),-9.6,i,i,i,i,0.42
CCOc1ccc(NC(=O)CN2CCCC2c2cccs2)cc1S(=O)(=O)N1CCCCC1 (configuration not stated),.,i,.,.,.,.
OC(COCCOc1ccc(Br)cc1)CN1CCN(Cc2ccccc2)CC1 (configuration not stated),-6.6,i,i,i,i,-7.4*
S=C(c1ccccc1)N1CCN(c2ccccc2)CC1,.,i,.,.,.,.
COc1ccc(C(C(=O)NC2CCCCC2)N(Cc2cccs2)C(=O)Cc2c[nH]c3ccccc23)cc1 (configuration not stated),-8.8,i,i,i,-7.26*,1.35
C#CCOCCOCCOCCNc1nc(N2CCN(C(=O)C([C@@H](C)CC)n3cc(C(N)Cc4ccc(O)cc4)nn3)CC2)nc(N2CCN(C(=O)[C@H](CCC(=O)O)n3cc(C(N)Cc4ccc(O)cc4)nn3)CC2)n1 (some centres not stated),-5.1,i,i,i,i,1.58
CCCCn1nnc(NC(=O)c2ccc(-c3cccc([N+](=O)[O-])c3)o2)n1,21.6*,.,i,i,i,0.46
CC(Oc1ccc(Cl)cc1Cl)C(=O)NCCC1=CCCCC1 (configuration not stated),-2.6,i,i,i,i,-6.99*
CNc1nc(-c2ccccc2)[n+](-c2ccc(C)cc2)s1,-7.2,i,i,i,i,-3.75
O=C(NC1CCN(Cc2ccccc2)CC1)c1ccc(Cl)cc1Cl,-2.2,i,i,i,i,-6.53*
Cc1occc1-c1nnc(SCC(=O)N2CCOCC2)n1CC(C)C,-3.1,i,i,i,i,1.51
CCCC(C(=O)NC(C)(C)C)N(Cc1ccccc1Cl)C(=O)c1snc(C(N)=O)c1N (configuration not stated),-12.3,i,7*,i,i,-1.56
SMILES,hERG rescue,KCNK3 inh,KCNQ1 inh,KCNQ1 act,KCNK9 inh,Kir21 block
CC(=O)N1Cc2ccccc2C(C)CC12CCCC2 (configuration not stated),-8.0,i,i,i,i,-5.1*
CCCC(=O)C1=C(O)C(C(=O)OC)C(C)(C)CC1=NCc1ccccc1 (configuration not stated),-2.6,i,i,i,i,-0.29
CC(=O)NN1C(=O)/C(=C\c2ccc(Br)o2)SC1=S,-11.9,i,i,i,i,-4.97*
CCCCCCCN1C(Nc2ccccc2)=NC[C@@H]1CC(C)C,-13.6,i,7*,i,i,-4.86*
Cc1ccc(NC(=O)Cn2c(=O)n(Cc3ccco3)c(=O)c3ccccc32)c(C)c1,-4.6,i,i,i,i,-1.02
Clc1ccc(C=Cc2ccccn2)c(Cl)c1,.,i,.,.,.,.
Cc1ccc2cc(C)c3nnc(SCC(=O)c4cccs4)n3c2c1C,-8.1,i,i,i,i,-5.11*
Cc1ccc(S(=O)(=O)N2CCC(C(=O)Nc3ccc(S(=O)(=O)N4CCCC4)cc3)CC2)cc1C,-16.8,i,i,i,i,-0.06
Cc1ccc(C23CC4CC(CC(NC(=O)NCCN(C)C)(C4)C2)C3)cc1,-5.9,i,i,i,i,-4.35*
CCCn1c(N)c(C(=O)COC(=O)c2cccc(S(=O)(=O)N3CCOCC3)c2)c(=O)[nH]c1=O,.,i,.,.,.,.
CC1(C)CC2CC(C)(CN2C(=O)COC(=O)c2cncc(Br)c2)C1 (configuration not stated),.,i,.,.,.,.
CCc1ccc(-n2cc(-c3ccc(F)cc3)[n+]3c2SCCC3)cc1,-17.7,i,6*,i,i,-1.14
CN(CC(=O)Nc1ccc(F)c(F)c1F)C(=O)C1CCC1,-14.5,i,i,i,i,0.5
COc1ccccc1NC(=O)CN1CCC(n2nnc3cc(F)ccc32)CC1,-10.5,i,i,i,i,-0.41
O=C1CC2(CCCCC2)Oc2ccc(F)cc21,-3.2,i,i,i,i,0.52
COc1cc2cc(C(=O)N3CCC(Cc4ccccc4)CC3)[nH]c2cc1OC,-0.1,i,i,i,i,0.41
CC(=O)N(Cc1ccccc1C)c1cccc(C)c1C,-4.9,i,i,i,i,-4.58*
COc1cccc(C=Nc2ccc(N3CCOCC3)cc2)c1O,0.0,i,i,i,i,-0.04
COc1ccc(NC2CCCN(C(=O)c3ccc(C)nc3)C2)cc1 (configuration not stated),-11.6,i,i,i,i,0.9
COC(=O)CNC(c1ccccc1)c1cc(Br)ccc1NS(=O)(=O)c1ccc(C)cc1 (configuration not stated),-13.4,i,i,i,-7.43*,1.27
CN1CCN(C2=Cc3ccccc3Sc3cc(F)c(Cl)cc32)CC1,-27.5,i,i,i,i,-1.69
